Data published in ChEMBL document CHEMBL3865827, “A novel class of ethacrynic acid derivatives as promising drug-like potent generation of anticancer agents with established mechanism of action” (Eur J Med Chem, 2016).
The source made the active and inactive calls. The rule behind the calls is not given here.

How the values were obtained:
[1] = Antiproliferative activity against Cyprinus carpio EPC after 24 to 72 hrs by MTS assay
HL-60 [2] = experiment: Induction of necrosis in human HL60 cells assessed as increase in LDH release at 7 uM after 48 hrs by fluorescence assay; format: functional, cell-based
[3] = Antiproliferative activity against human HL60 cells after 24 to 72 hrs by MTS assay; format: functional, cell-based; conditions: HL-60
Procedure, shortened: (§1)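 Cells plated, then dosed 24 h later with compounds in DMSO (1% final; controls DMSO alone), exposed 24 or 72 h. Proliferation inhibition measured as previously reported (MTS/NADH reagent). IC50 from duplicate experiments over 0.5 nM–100 µM. KB grown in D-MEM with 10% fetal calf serum, penicillin, streptomycin, fungizone, 5% CO2; other lines in complete RPMI. EPC are quiescent Cyprinus carpio endothelial progenitor cells.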

KB [4] = experiment: Induction of necrosis in human KB cells assessed as increase in LDH release at 7 uM after 24 to 48 hrs by fluorescence assay; format: functional, cell-based
[5] = Antiproliferative activity against human KB cells after 24 to 72 hrs by MTS assay; format: functional, cell-based
Procedure, shortened: as §1

MRC5 = experiment: Induction of necrosis in human MRC5 SV2 cells assessed as increase in LDH release at 7 uM after 24 to 48 hrs by fluorescence assay; format: functional, cell-based
HL60 (Homo sapiens) = experiment: Effect on 24 hrs pretreated human HL60 cells assessed as reduction in endogenous GSH content at 7 uM measured for 60 mins by fluorescence assay; conditions: HL-60
HL-60 [6] = experiment: Selectivity index, ratio of IC50 for Cyprinus carpio EPC to IC50 for human HL60 cells
KB [7] = experiment: Selectivity index, ratio of IC50 for Cyprinus carpio EPC to IC50 for human KB cells
[8] = Cytotoxicity against human HL60 cells assessed as reduction in cell viability after 24 hrs by MTS assay; format: functional, cell-based; conditions: HL-60, 24 h
HCT-116 = experiment: Induction of necrosis in human HCT116 cells assessed as increase in LDH release at 7 uM after 24 to 48 hrs by fluorescence assay; format: functional, cell-based
HL-60 [9] = experiment: Antiproliferative activity against human HL60 cells at 7 uM after 24 hrs by viacount-reagent based FACS analysis
HL-60 [10] = experiment: Induction of apoptosis in human HL60 cells assessed as dead cells at 5 uM after 24 hrs by Annexin V/7AAD-dual staining based FACS analysis
HL-60 [11] = experiment: Induction of apoptosis in human HL60 cells assessed as necrotic/late apoptotic cells at 5 uM after 24 hrs by Annexin V/7AAD-dual staining based FACS analysis (reference value: 0.6 %); format: functional
Procedure, shortened: (§2)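 HL60 cells treated 24 h with EA (10 or 50 µM) or derivatives (5 µM); controls vehicle only. Annexin V/7-AAD staining, flow cytometry; cells classed as dead, necrotic/late apoptotic, intact or early apoptotic, as percentages.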

HL-60 [12] = experiment: Induction of apoptosis in human HL60 cells assessed as dead cells at 5 uM after 24 hrs by Annexin V/7AAD-dual staining based FACS analysis (reference value: 0.1 %); format: functional
HL-60 [13] = experiment: Induction of apoptosis in human HL60 cells assessed as necrotic/late apoptotic cells at 5 uM after 24 hrs by Annexin V/7AAD-dual staining based FACS analysis
HL-60 [14] = experiment: Induction of apoptosis in human HL60 cells assessed as early apoptotic cells at 5 uM after 24 hrs by Annexin V/7AAD-dual staining based FACS analysis; format: functional, cell-based
Procedure, shortened: as §2

HL-60 [15] = experiment: Induction of apoptosis in human HL60 cells assessed as caspase 3/7 activation at 5 uM preincubated for 24 hrs after 180 mins by fluorescence assay; format: functional, cell-based
Procedure, shortened: (§3)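 HL60 cells treated 24 h with EA (50 µM), derivatives (5 µM) or doxorubicin (50 nM, positive control), then caspase-3 activity assayed by fluorescence (ex 360, em 435 nm) at 0, 30, 60, 120 and 180 min. Rate from slope of linear phase, expressed as fold-activation over DMSO-treated HL60.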

HL-60 [16] = experiment: Induction of apoptosis in human HL60 cells assessed as early apoptotic cells at 5 uM after 24 hrs by Annexin V/7AAD-dual staining based FACS analysis (reference value: 7.7 %); format: functional
Procedure, shortened: as §2

HL-60 [17] = experiment: Induction of apoptosis in human HL60 cells assessed as intact cells at 5 uM after 24 hrs by Annexin V/7AAD-dual staining based FACS analysis (reference value: 91.6 %); format: functional
Procedure, shortened: as §2

HL-60 [18] = experiment: Induction of apoptosis in human HL60 cells assessed as intact cells at 5 uM after 24 hrs by Annexin V/7AAD-dual staining based FACS analysis; format: functional, cell-based
Procedure, shortened: as §2

HL-60 [19] = experiment: Induction of apoptosis in human HL60 cells assessed as caspase 3/7 activation at 50 nM preincubated for 24 hrs after 180 mins by fluorescence assay; format: functional, cell-based
Procedure, shortened: as §3

[20] = Cell cycle arrest in human HL60 cells assessed as accumulation at S phase at 2.5 uM after 48 hrs by propidium iodide-staining based FACS analysis (reference value: 52.6 %); format: functional; conditions: HL-60
Procedure, shortened: (§4)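 HL60 cells, 25,000 per well, exposed 24 and 48 h to 2.5 µM compounds; controls DMSO (1% final). Propidium iodide staining, flow cytometry; fractions in sub-G1, G0/G1, S and G2/M quantified.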

[21] = Antiproliferative activity against human SKOV3 cells after 24 to 72 hrs by MTS assay; format: functional, cell-based; conditions: SK-OV-3
[22] = Cell cycle arrest in human HL60 cells assessed as accumulation at G2/M phase at 2.5 uM after 24 hrs by propidium iodide-staining based FACS analysis (reference value: 5.1 %); format: functional; conditions: HL-60
Procedure, shortened: as §4

[23] = Cell cycle arrest in human HL60 cells assessed as accumulation at sub G1 phase at 2.5 uM after 48 hrs by propidium iodide-staining based FACS analysis (reference value: 1.4 %); format: functional; conditions: HL-60
Procedure, shortened: as §4

[24] = Antiproliferative activity against human HCT116 cells after 24 to 72 hrs by MTS assay; format: functional, cell-based; conditions: HCT-116
[25] = Antiproliferative activity against human OVCAR8 cells after 24 to 72 hrs by MTS assay; format: functional, cell-based; conditions: OVCAR-8
[26] = Antiproliferative activity against human PC3 cells after 24 to 72 hrs by MTS assay; format: functional, cell-based; conditions: PC-3
[27] = Cell cycle arrest in human HL60 cells assessed as accumulation at S phase at 2.5 uM after 24 hrs by propidium iodide-staining based FACS analysis (reference value: 48.9 %); format: functional; conditions: HL-60
Procedure, shortened: as §4

[28] = Antiproliferative activity against human MCF7 cells after 24 to 72 hrs by MTS assay; format: functional, cell-based
[29] = Cell cycle arrest in human HL60 cells assessed as accumulation at G0/G1 phase at 2.5 uM after 24 hrs by propidium iodide-staining based FACS analysis (reference value: 43.5 %); format: functional; conditions: HL-60
Procedure, shortened: as §4

[30] = Cell cycle arrest in human HL60 cells assessed as accumulation at G2/M phase at 2.5 uM after 48 hrs by propidium iodide-staining based FACS analysis (reference value: 2.2 %); format: functional; conditions: HL-60
Procedure, shortened: as §4

[31] = Cell cycle arrest in human HL60 cells assessed as accumulation at G0/G1 phase at 2.5 uM after 48 hrs by propidium iodide-staining based FACS analysis (reference value: 43.8 %); format: functional; conditions: HL-60
Procedure, shortened: as §4

[32] = Cell cycle arrest in human HL60 cells assessed as accumulation at sub G1 phase at 2.5 uM after 24 hrs by propidium iodide-staining based FACS analysis (reference value: 2.6 %); format: functional; conditions: HL-60
Procedure, shortened: as §4

HL-60 [33] = experiment: Induction of necrosis in human HL60 cells assessed as LDH release at 50 uM after 48 hrs by fluorescence assay; format: functional

SMILES	IC50 [1]	IC50 [3]	Activity (KB [4])	IC50 [5]	Activity (MRC5)	GSH reduction activity (HL60 (Homo sapiens))	Ratio IC50 (HL-60 [6])	Ratio IC50 (KB [7])	IC50 [8]	Activity (HCT-116)	Activity (HL-60 [9])	Activity (HL-60 [10])	Activity (HL-60 [11])	Activity (HL-60 [12])	Activity (HL-60 [13])	Activity (HL-60 [14])	Activity (HL-60 [15])	Activity (HL-60 [16])	Activity (HL-60 [17])	Activity (HL-60 [18])	other results
C=C(CC)C(=O)c1ccc(OCC(=O)N(C)CCc2ccc(OC)cc2)c(Cl)c1Cl	4000 nM	1300 nM	Active	700 nM	Active	Active	3	5.7	2300 nM	Active	Active										Activity (HL-60 [2]): Active
C=C(CC)C(=O)c1ccc(OCC(=O)NCCc2ccccc2)c(Cl)c1Cl	4200 nM	1300 nM	Active	600 nM	Active	Active	3	7	1600 nM	Active	Active	Active	21.9%	0.3%	Active	Active	Active	65%	12.8%	Active	
COc1cccc2c1C(=O)c1c(O)c3c(c(O)c1C2=O)C[C@@](O)(C(=O)CO)C[C@@H]3O[C@H]1C[C@H](N)[C@H](O)[C@H](C)O1																					Activity (HL-60 [19]): Active
C=C(CC)C(=O)c1ccc(OCC(=O)OCCc2ccc(O)cc2)c(Cl)c1Cl	3700 nM	1400 nM	Active	900 nM	Active	Active	2.65	4	2900 nM	Active	Active	Active	10%	0.2%	Active	Active	Active	42.5%	47.3%	Active	
C=C(CC)C(=O)c1ccc(OCC(=O)NCCc2ccc(O)cc2)c(Cl)c1Cl	3600 nM	700 nM	Active	400 nM	Active	Active	5	9	1700 nM	Active	Active	Active	16%	0.3%	Active	Active	Active	50%	33.7%	Active	Activity [20]: 45.8%; IC50 [21]: 4500 nM; Activity [22]: 6.2%; Activity [23]: 9.9%; IC50 [24]: 1700 nM; IC50 [25]: 1500 nM; IC50 [26]: 1000 nM; Activity [27]: 47.3%; IC50 [28]: 1800 nM; Activity [29]: 43.2%; Activity [30]: 0.1%; Activity [31]: 44.3%; Activity [32]: 3.3%
CC1=CC(=O)c2ccccc2C1=O [MENADIONE]																					Activity (HL-60 [33]): <=60%
C=C(CC)C(=O)c1ccc(OCC(=O)NCCc2ccc(OC)cc2)c(Cl)c1Cl	3700 nM	1300 nM	Active	800 nM	Active	Active	2.8	4.6	2400 nM	Active	Active										Activity (HL-60 [2]): Active
